Experimental findings from ChEMBL document CHEMBL1949626, “Ultrasound-assisted bismuth nitrate-induced green synthesis of novel pyrrole derivatives and their biological evaluation as anticancer agents” (Eur J Med Chem, 2012) are described below.

One data set has as its system HeLa. Briefly: Cytotoxicity against human HeLa cells after 48 hrs by sulforhodamine B assay. Format: functional, cell-based. In short, it runs like this:
(§1)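 Cells seeded at 5000/well, incubated overnight at 37 °C, then exposed 48 h to 0.1 µM-100 µM compound from DMSO stock (final DMSO ≤0.25%); 0.25% DMSO vehicle and 10 μM doxorubicin controls. Fixed, stained with sulforhodamine B, absorbance normalized to untreated cells; 4-parameter logistic fit gives IC50, mean ± SD of two independent assays.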

The next data set concerns HT-29. Briefly: Cytotoxicity against human HT-29 cells after 48 hrs by sulforhodamine B assay. Type of data set: functional, cell-based. To be noted: HT-29, 48 h. In short, it runs like this: as §1
For orientation: Sulforhodamine B stains cellular protein and so reports cell mass.

In data set [1] the test system is HepG2. Briefly: Cytotoxicity against human HepG2 cells after 48 hrs by sulforhodamine B assay. To be noted: HepG2, 48 h. Format: functional, cell-based. In a few lines: as §1
The next data set deals with Caco-2. Briefly: Cytotoxicity against human Caco2 cells after 48 hrs by sulforhodamine B assay. Format: functional, cell-based. The following applies: Caco-2, 48 h. In short, it runs like this: as §1
Data set [2] is described as follows: Cytotoxicity against mouse Hepa1-6 cells after 48 hrs by sulforhodamine B assay. To be noted: Hepa1-6, 48 h.
The subject of the next data set is NIH3T3. The experiment in a line: Cytotoxicity against […] cells after 48 hrs by sulforhodamine B assay. Type of data set: functional, cell-based. The following applies: Mus musculus, NIH3T3, 48 h. In a few lines: as §1
The nature of data set [3]: Cytotoxicity against mouse Hepa1-6 cells at 50 uM after 48 hrs by sulforhodamine B assay.
Data set [4] concerns HepG2. The experiment in a line: Induction of apoptosis in human HepG2 cells assessed as increase in DNA fragmentation by TUNEL assay. Type of data set: functional, cell-based.
Data set [5] deals with Hepa1-6. Briefly: Cytotoxicity against mouse Hepa1-6 cells at 2.5 to 5 uM after 48 hrs by MTS assay.
Another data set has as its system Hepatocyte. The experiment in a line: Cytotoxicity against CD1 mouse hepatocytes at 10 uM after 48 hrs by MTS assay. Format: cell-based. In short, it runs like this: (§2)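 Fresh CD-1 mouse hepatocytes (Williams' E medium) or Hepa1-6 (DMEM, 10% FBS), plated, incubated overnight at 37 °C; media refreshed, then 0.5, 2.5, 5 and 10 μM compound for 48 h. MTS reagent added for 4 h at 37 °C, 5% CO2; A490 normalized to untreated cells. Two independent experiments in duplicate, mean ± SD.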

The subject of data set [6] is HepG2. The experiment in a line: Inhibition of anchorage-independent growth of human HepG2 cells at 12.5 uM after 7 days by soft agar colony formation assay. Type of data set: functional. To be noted: HepG2, 168 h, read-out: GI. In short, it runs like this: (§3)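 HepG2 at 5000 cells/well in top soft agar, exposed to compound for 7 days with compound and fresh medium replaced once on day 4. Agar solubilized on day 7 and cells quantified by fluorescence (485–520 nm filters). Duplicate wells per dose, SD shown.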

Data set [7] has as its system HepG2. Briefly: Cytotoxicity against human HepG2 cells at 2 times IC50 after 24 hrs by sulforhodamine B assay. Format: functional. In a few lines:
(§4)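 HepG2 seeded at 5000 cells/well and treated at twice each compound's calculated IC50 for 24, 48 or 72 h. Cells fixed and viability read by SRB absorbance, normalized to untreated. Three independent experiments run in duplicate; mean ± SD.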

In data set [8] the test system is HepG2. The experiment in a line: Cytotoxicity against human HepG2 cells at 2 times IC50 after 72 hrs by sulforhodamine B assay. Format: functional. In a few lines:
as §4

The test system of data set [9] is HepG2. The experiment in a line: Cytotoxicity against human HepG2 cells at 2 times IC50 after 48 hrs by sulforhodamine B assay. Format: functional. In a few lines: as §4
In data set [10] the test system is HepG2. The experiment in a line: Inhibition of anchorage-independent growth of human HepG2 cells at 25 uM after 7 days by soft agar colony formation assay. Type of data set: functional. To be noted: HepG2, 168 h, read-out: GI. In a few lines: as §3
For data set [11], the system named is HepG2. The experiment in a line: Induction of apoptosis in human HepG2 cells assessed as increase in caspase3/7 activity. Format: functional, cell-based.
The subject of data set [12] is Hepa1-6. The experiment in a line: Cytotoxicity against […] cells at 2.5 to 5 uM after 48 hrs by MTS assay. Format: functional, cell-based. In a few lines: as §2
Data set [13] can be described thus: Cytotoxicity against […] cells after 48 hrs by sulforhodamine B assay. Format: functional, cell-based. The following applies: Hepa1-6, 48 h. In a few lines: as §1

The source made the active and inactive calls. The calls are words filed in the database; no cut-off is given here.

In general, IC50 refers to the concentration that gives 50% inhibition. Consider `c1ccc2c(c1)ccc1c3ccccc3c(-n3cccc3)cc21`, for which the IC50 in the data set on HeLa is more than 50 µM; in the data set with HT-29 it was more than 50 µM; with HepG2 [1], more than 50 µM; with Caco-2, more than 50 µM; in data set [2], 0.7 µM; in the data set on NIH3T3, more than 50 µM. Besides, in data set [3], the Activity stood at 50%.

For the molecule `c1cnc2c(c1)cc(-n1cccc1)c1cccnc12`, the outcome with HepG2 [4] and in the data set on HepG2 [11] was inactive. Moreover, the outcome in the data set with Hepa1-6 [5] was Active. Moreover, the Activity entry in the data set on Hepatocyte is on record as “Non-toxic”; in the data set on HepG2 [7], 20%; in the data set with HepG2 [8], more than 50%; in the data set on HepG2 [9], more than 50%. Moreover, the inhibition of growth at 12.5 µM with HepG2 [6] is more than 80%. Moreover, the inhibition of growth at 25 µM in the data set with HepG2 [10] was more than 60%. The IC50 with HeLa worked out at 27.9 µM; with HT-29 it was 4.2 µM; in the data set with HepG2 [1] it was 3 µM; in data set [2], 3.4 µM; in the data set with NIH3T3 it was 1.9 µM.

Take `c1cc2ccc3ccc(-n4cccc4)c4ccc(c1)c2c34`: the IC50 was 17.7 µM with HeLa, 24.3 µM with HT-29, more than 50 µM with HepG2 [1] and more than 50 µM with Caco-2.

Take `c1ccc2c(c1)ccc1cc(-n3cccc3)ccc12`: the outcome with HepG2 [4] and with HepG2 [11] was inactive. The Activity entry with Hepatocyte was “Non-toxic”; with HepG2 [7] it was 20%; in the data set with HepG2 [8], more than 50%; with HepG2 [9], more than 50%. Besides, the inhibition of growth at 12.5 µM in the data set on HepG2 [6] was more than 80%. Besides, the outcome in the data set on Hepa1-6 [12] was Active. Besides, the inhibition of growth at 25 µM with HepG2 [10] was more than 60%. Besides, the IC50 was more than 50 µM with HeLa; more than 50 µM with HT-29; 13.4 µM with HepG2 [1]; more than 50 µM with Caco-2; 3.9 µM in data set [13]; 2.1 µM in the data set on NIH3T3.

On to `c1ccn(C23CC4CC(CC(C4)C2)C3)c1`, for which the IC50 in the data set on HeLa is 12.9 µM; in the data set on HT-29, 11.9 µM; in the data set on HepG2 [1] it was 38.6 µM; with Caco-2, more than 50 µM; in data set [2], 19.9 µM; with NIH3T3, 24 µM.
